Experimental findings from PubChem BioAssay are described below.

Usually viability stands for a read-out of living cells in per cent, often relative to untreated cells. What is called inhibition is the relative decrease from the control value, in per cent.

Unmarked numbers belong to inactive results. Inconclusive results are not listed. Active and inactive are the calls of the source.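 How the source made its calls, unless noted: active means inhibition over a set limit, the all-compound mean plus 3 SD, in both replicate runs; inconclusive means over that limit in just one replicate run; inactive means at or under that limit in both runs.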

Test [1] can be described thus: OD615 S. cerevisiae growth inhibition, permissive medium, pilot counter-assay, permissive growth control for S. cerevisiae lifespan shortening project (AID 705;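 active means growth inhibition above 25% in both replicates, a cutoff set 3 SD above the mean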). The note with it: OD615, 24 h, at 10 µM, stronger effect = higher value. Summed up: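 Test system: Saccharomyces cerevisiae strain carrying genetically modified DeaD replicative-lifespan system; buffer or medium: SC raffinose/galactose permissive medium; dosing: one dose 10 µM, DMSO 0.25% final; times: 24 h exposure, 30 °C; measured by: OD at 615 nm; read-out basis: growth inhibition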

A short description of test [2]: Restrictive medium S. cerevisiae growth inhibition, OD615, pilot screen of yeast lifespan reduction project, restrictive growth control (AID 706;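 active means growth inhibition above a set limit, 3 SD over mean compound inhibition, in both replicates, cut at about 43% in these data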;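 further: modified DeaD lifespan yeast strain shifted to restrictive glucose medium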). The conditions noted are these: OD615, 48 h, at 10 µM, stronger effect = higher value. An outline of the steps: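 material = engineered S. cerevisiae DeaD strain | buffer or medium = glucose-based CSMM-D restrictive medium | dosing = one concentration, 10 µM final, 0.25% DMSO | schedule = 4 h pre-growth plus 48 h compound exposure, 30 °C | detection = OD615 absorbance reading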

Test [3] can be described thus: viability gain of MRP-1-high H69AR cells under doxorubicin, pilot screen, MRP-1 activator project, CellTiter-Glo, duplicate (AID 807;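 active means viability increase at or above a cutoff of the median across tested compounds plus 3 SD, cut at about 8.5% in these data, passing the limit was not always enough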;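 further: compound pretreatment 18-22 h then 72 h combined with doxorubicin; 0% = doxorubicin alone and 100% = vehicle without doxorubicin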). The note with it: H69AR viability with doxorubicin, CellTiter-Glo luminescence; at 10 µM; stronger effect = higher value. Background: ATP-based viability assays read luminescence as a measure of living cells.
Test [4] can be described thus: growth suppression of beta-catenin knockout HCT116, pilot screen, human colon tumor cells (AID 823;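 active means cell viability at or below a set limit in both duplicate runs, the limit being the all-compound median minus 4 SD, cut at about 23% in these data, passing the limit was not always enough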;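 further: 0% = wells killed by 20 µM Hyamine and 100% = untreated DMSO cell wells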). The note with it: CellTiter-Glo, 60 h, at 10 µM, stronger effect = lower value.
Test [5] is described as follows: growth suppression of PTEN-deleted HCT116, pilot screen, cell-based, HCT116 clonal line, CellTiter-Glo (AID 824;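 active means viability at or below 27.92% in each of two runs, the all-compound median minus 4 SD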;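 further: 0% = 20 µM Hyamine control and 100% = vehicle cell control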). The note with it: 60 h, at 10 µM, stronger effect = lower value.
Test [6] in a line: inhibitors of the yeast RAM network, pilot screen, dse1pr::URA3 reporter, 5-FOA selection (AID 869).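 Further: 0% = DMSO wells with no growth and 100% = 10 µM 1-NA-PP1 with full growth; RAM network block rescues cells from 5-FOA so hits raise OD615 growth.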 The conditions noted are these: S. cerevisiae dse1pr::URA3 5-FOA growth, OD615, 2 d; at 10 µM; stronger effect = higher value; strain carries analog-sensitive mutant Cbk1 kinase.
Test [7] in a line: RAM signaling pathway blockade in yeast – S. cerevisiae, Pdr1DBD-CYC8 efflux-inhibited sensitized strain, primary screen (AID 1298;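 active means RAM network inhibition above 8.4% in each of two replicates, 3 SD over the compound average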;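 further: 0% = DMSO untreated cells without growth and 100% = 10 µM 1-NA-PP1 full growth; higher means more yeast growth rescued from 5-FOA killing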). The conditions noted are these: S. cerevisiae cbk1-as DSE1-URA3 strain, 5-FOA growth OD615, 2 d; at 50 µM; stronger effect = higher value.

`Cc1ccc(C)c(NC(=O)CS(=O)(=O)c2cn(C)c3ccccc23)c1`: the growth inhibition in test [1] was -7.22%; in test [2] it was 2.97%. The viability increase in test [3] is -0.69%. The viability was 103% in test [4] and 98.2% in test [5]. Moreover, in test [6], the inhibition is 0.025%. Also, in test [7], the RAM network inhibition was 1.3%.
Turning to `O=S(=O)(NC1=NCCCCC1)c1cccs1`, the growth inhibition was -0.86% in test [1] and -16.7% in test [2]. Moreover, in test [3], the viability increase was -0.2%. Moreover, the viability in test [4] is 100%; in test [5] it was 98.2%. For the same compound, the inhibition in test [6] is 0.765%. Also, in test [7], the RAM network inhibition was 5.54%.
Regarding `CC1CN(Cc2nc3c(c(=O)n(C)c(=O)n3C)n2Cc2ccccc2)CC(C)O1` (centres undefined), the results for the growth inhibition in test [1] and in test [2] were -2.62% and 3.58%, respectively. In addition, the viability increase in test [3] was -0.81%. For the same compound, the viability was 106% in test [4] and 100% in test [5]. For the same compound, in test [6], the inhibition was 0.15%. The RAM network inhibition in test [7] was 2.1%.
Take `CCOC(=O)N1CCC(N2CC34C=CC(O3)C(C(=O)Nc3ccc(C)cc3)C4C2=O)CC1` (centres undefined): the growth inhibition in test [1] is -0.385%; in test [2] it was -0.16%. Also, in test [3], the viability increase was 1.43%. The viability in test [4] is 100%; in test [5], 102%. Moreover, the inhibition in test [6] was 1.33%. Besides, in test [7], the RAM network inhibition was 2.54%.
With `CCN1C(=O)c2cccc3c(N)ccc1c23`, the figures for the growth inhibition in test [1] and in test [2] were -0.755% and -11%, respectively. For the same compound, in test [3], the viability increase was -5.55%. For the same compound, the viability was 74.2% in test [4] and 68.3% in test [5]. The inhibition in test [6] is 0%. In addition, the RAM network inhibition in test [7] was 1.92%.
Consider `O=C(COc1ccc(Cl)cc1)Nc1nnc(-c2ccc3c(c2)CCCC3)o1`, for which the results for the growth inhibition in test [1] and in test [2] were -12.6% and -12.9%, respectively. In addition, the viability increase in test [3] is -1.94%. For the same compound, the viability was 101% in test [4] and 96.5% in test [5]. In test [6], the inhibition is 3.45%. The RAM network inhibition in test [7] is 1.21%.
As for `COc1ccc(CNC(=O)CCS(=O)(=O)c2cccc3nonc23)cc1`, the growth inhibition is -4.22% in test [1] and -26.3% in test [2]. The viability increase in test [3] is -2.89%. Moreover, the values for the viability in test [4] and in test [5] were 95.8% and 100%, respectively. The inhibition in test [6] was 1.94%. Moreover, the RAM network inhibition in test [7] was 6.09%.
With `COc1ccc(N2Cc3cccc(C(=O)O)c3C2=O)cc1`, the growth inhibition was -17.1% in test [1] and -1.34% in test [2]. Also, in test [3], the viability increase was -0.59%. The results for the viability in test [4] and in test [5] were 104% and 101%, respectively. Also, the inhibition in test [6] is 1.5%. Besides, the RAM network inhibition in test [7] is 0.58%.
As to `Cc1oc2c(O)c(O)ccc2c(=O)c1-c1ccccc1`, the figures for the growth inhibition in test [1] and in test [2] were -4.7% and 1.24%, respectively. The viability increase in test [3] was 3.12%. The viability in test [4] was 95.1%; in test [5], 90.3%. Also, the inhibition in test [6] is -0.32%. The RAM network inhibition in test [7] is -0.2%.
Take `COc1ccc(-n2c(Cc3cccn3C)nnc2SCC(=O)Nc2ccccc2C)cc1`: the growth inhibition was -11.6% in test [1] and 11.1% in test [2]. In test [3], the viability increase is -2.39%. The viability is 86% in test [4] and 81.7% in test [5]. Moreover, in test [6], the inhibition was 1.33%. For the same compound, the RAM network inhibition in test [7] was 7.38%.
As for `CCCCOc1ccc(-c2nc(-c3cccnc3)no2)cc1`, the growth inhibition in test [1] is -3.21%; in test [2], 4.81%. For the same compound, the viability increase in test [3] is 4.19%. Also, the values for the viability in test [4] and in test [5] were 68.4% and 82.9%, respectively. The inhibition in test [6] was 0.07%. In addition, in test [7], the RAM network inhibition is 2.29%.
For the compound `COc1ccc(C2C(C(=O)Nc3ccc(F)cc3)=C(C)Nc3nc(CCCO)nn32)cc1` (centres undefined), the growth inhibition is -0.24% in test [1] and -1.29% in test [2]. Further, the viability increase in test [3] is -1.2%. Moreover, the viability is 96.6% in test [4] and 100% in test [5]. In addition, in test [6], the inhibition is 0.24%. The RAM network inhibition in test [7] was 0.37%.
For the compound `CCOC(=O)CSC(CC)C(=O)Nc1nnc(C(C)C)s1` (centres undefined), the values for the growth inhibition in test [1] and in test [2] were 5.7% and 9.58%, respectively. The viability increase in test [3] was -1.46%. Moreover, the viability was 94.6% in test [4] and 94.7% in test [5]. In addition, the inhibition in test [6] is 1%. Further, the RAM network inhibition in test [7] was 9.23%.
As to `CSCCC(NC(=O)c1c(C)oc2c1CCCC2)C(=O)O` (centres undefined), the growth inhibition in test [1] was -2.84%; in test [2], -12.1%. For the same compound, the viability increase in test [3] was -0.78%. Also, the viability was 98.5% in test [4] and 95.9% in test [5]. In test [6], the inhibition was 1.46%. In addition, in test [7], the RAM network inhibition is 0.21%.
In the case of `Cc1cccc(N2CC(c3nc4ccccc4n3C)CC2=O)c1C` (centres undefined), the growth inhibition in test [1] was -8.87%; in test [2], 3.04%. Besides, the viability increase in test [3] is -3.04%. In addition, the viability in test [4] is 104%; in test [5] it was 95.2%. In test [6], the inhibition was 1.46%. Besides, the RAM network inhibition in test [7] is 3.58%.
On to `Cc1cccc(N2CCN(c3nc4ccc(Cl)cc4n4cnnc34)CC2)c1C`, for which the growth inhibition is -17.7% in test [1] and -14.7% in test [2]. Further, the viability increase in test [3] is -8.78%. Also, the viability in test [4] was 2.03% (active); in test [5] it was 1.75% (active). In test [6], the inhibition was -0.44%. For the same compound, the RAM network inhibition in test [7] was -0.95%.
For the compound `CC(CCc1ccco1)NC(=O)c1cc2c(-c3ccccc3F)nn(C)c2s1` (centres undefined), the growth inhibition was -0.025% in test [1] and 5.7% in test [2]. Besides, the viability increase in test [3] is 1.04%. Further, the viability in test [4] is 83.3%; in test [5], 78.7%. Besides, in test [6], the inhibition was 1.15%. Further, the RAM network inhibition in test [7] is -0.15%.
Regarding `CCOC(=O)c1[nH]c(C)c(C(=O)OCC)c1C`, the growth inhibition in test [1] was -9.48%; in test [2], 1.48%. Moreover, the viability increase in test [3] was 2.18%. For the same compound, the viability in test [4] was 105%; in test [5], 97.5%. Also, the inhibition in test [6] was 3.55%. In test [7], the RAM network inhibition was 4.06%.
Turning to `COc1ccc(C2CC(c3cccc(Cl)c3)n3nc(N)nc3N2)cc1` (centres undefined), the growth inhibition in test [1] was -3.22%; in test [2], -3.25%. For the same compound, in test [3], the viability increase was -0.53%. Besides, the viability in test [4] was 99.8%; in test [5] it was 89.9%. In test [6], the inhibition is 1.37%. Besides, the RAM network inhibition in test [7] is 2.3%.
Take `O=S(=O)(c1cccc2cccnc12)N(CCO)CCO`: the figures for the growth inhibition in test [1] and in test [2] were -15.2% and -15.5%, respectively. Besides, in test [3], the viability increase was -0.99%. Moreover, the viability in test [4] was 103%; in test [5] it was 101%. Further, the inhibition in test [6] was 2.62%. In addition, the RAM network inhibition in test [7] is 2.69%.
As to `CCn1cc(S(=O)(=O)CC(=O)Nc2ccc3c(c2)OCCO3)c2ccccc21`, the growth inhibition is -12.1% in test [1] and -19.9% in test [2]. In addition, the viability increase in test [3] is 0.14%. Besides, the values for the viability in test [4] and in test [5] were 101% and 95.3%, respectively. Also, the inhibition in test [6] was 2.54%. The RAM network inhibition in test [7] was 9.35%.
As to `COc1ccc(-c2nc(C#N)c(NCCCN3CCOCC3)o2)cc1`, the results for the growth inhibition in test [1] and in test [2] were 0.22% and -5.34%, respectively. The viability increase in test [3] was -0.09%. Besides, the viability was 103% in test [4] and 94% in test [5]. The inhibition in test [6] is 1.28%. The RAM network inhibition in test [7] was 0.89%.
